Assay results reported in ChEMBL document CHEMBL3526072 (Drug Metab Dispos, 2011).

Legend:
[1] = system: Liver; assay: Increase of CYP3A1 level in streptozotocin-induced diabetes mellitus model of Sprague-Dawley rat liver by Western blot analysis relative to wild type rat; type: ADME, tissue-based
Summary of the method: (§1)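 Rats from the STZ 65 mg/kg i.p. protocol versus citrate-treated age-matched controls, day 35. Hepatic microsomes or duodenal and jejunal homogenates (20 µg protein) run on 10% SDS-PAGE and probed with mouse anti-rat CYP3A1 monoclonal and rabbit anti-rat CYP3A2 polyclonal antibodies; band densitometry expressed relative to controls; mean ± S.D., four rats.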

[2] = Tmax in Sprague-Dawley rat portal vein plasma at 10 mg/kg, po; type: ADME, organism-based; parameters: dose 10 mg/kg, route oral
[3] = Cmax in Sprague-Dawley rat portal vein plasma at 10 mg/kg, po; type: ADME, organism-based; parameters: dose 10 mg/kg, route oral
[4] = AUC (0 to 90 mins) in Sprague-Dawley rat portal vein plasma at 10 mg/kg, po; type: ADME, organism-based; parameters: time < 1.5 hr, dose 10 mg/kg, route oral
[5] = system: Intestine; assay: Decrease of CYP3A2 level in streptozotocin-induced diabetes mellitus model of Sprague-Dawley rat intestine by Western blot analysis; type: ADME; summary of the method: as §1
[6] = system: Liver; assay: Increase of CYP3A2 level in streptozotocin-induced diabetes mellitus model of Sprague-Dawley rat liver by Western blot analysis relative to wild type rat; type: ADME, tissue-based; summary of the method: as §1
[7] = AUC (0 to 90 mins) in streptozotocin-induced diabetes mellitus model of Sprague-Dawley rat portal vein plasma at 10 mg/kg, po; type: ADME, organism-based; parameters: time < 1.5 hr, dose 10 mg/kg, route oral
[8] = Cmax in streptozotocin-induced diabetes mellitus model of Sprague-Dawley rat portal vein plasma at 10 mg/kg, po; type: ADME, organism-based; parameters: dose 10 mg/kg, route oral
[9] = Tmax in streptozotocin-induced diabetes mellitus model of Sprague-Dawley rat portal vein plasma at 10 mg/kg, po; type: ADME, organism-based; parameters: dose 10 mg/kg, route oral
[10] = system: Intestine; assay: Decrease of CYP3A1 level in streptozotocin-induced diabetes mellitus model of Sprague-Dawley rat intestine by Western blot analysis; type: ADME; summary of the method: as §1
[11] = Tmax in Sprague-Dawley rat at 10 mg/kg, po; type: ADME, organism-based; parameters: dose 10 mg/kg, route oral; settings: in vivo
[12] = Tmax in streptozotocin-induced diabetes mellitus model of Sprague-Dawley rat at 10 mg/kg, po; type: ADME, organism-based; parameters: dose 10 mg/kg, route oral; settings: in vivo
[13] = system: Rattus norvegicus; assay: Ratio of compound AUC to verapamil AUC in streptozotocin-induced diabetes mellitus model of Sprague-Dawley rat treated with 10 mg/kg, po of verapamil; type: ADME, organism-based; parameters: dose 10 mg/kg, route oral; settings: in vivo
[14] = system: Rattus norvegicus; assay: Ratio of compound AUC to verapamil AUC in Sprague-Dawley rat treated with 10 mg/kg, po of verapamil; type: ADME, organism-based; parameters: dose 10 mg/kg, route oral; settings: in vivo

Row | SMILES | Activity [1] | Tmax [2] | Cmax [3] | AUC(0-t) at 1.5 h [4] | Activity [5] | Activity [6] | AUC(0-t) at 1.5 h [7] | Cmax [8] | Tmax [9] | Activity [10] | Tmax [11] | Tmax [12] | Ratio AUC [13] | Ratio AUC [14]
1 | COc1ccc(CCN(C)CCCC(C#N)(c2ccc(OC)c(OC)c2)C(C)C)cc1OC (centres undefined) | 50% | 37.5 min | 1440 ng/mL | 1460 ng·h/mL | Toxic | 151% | 7030 ng·h/mL | 5830 ng/mL | 30 min | Toxic | 34 min | 21.7 min |  | 
2 | COc1ccc(CCNCCCC(C#N)(c2ccc(OC)c(OC)c2)C(C)C)cc1OC.Cl (centres undefined) |  |  |  |  |  |  |  |  |  |  |  |  | 0.43 | 0.69
